Test results reported in ChEMBL document CHEMBL4387752, “Identification of substituted benzothiazole sulfones as potent and selective inhibitors of endothelial lipase” (Bioorg Med Chem Lett, 2019).
pIC50: −log10 of the molar value. Values belong to the compound of their own block, whether it stands above or below them. Active and inactive are the calls of the source. The rule behind the calls is not given here.

How the values were obtained:
Endothelial lipase [1] = target: T1, Endothelial lipase (Homo sapiens, UniProt Q9Y5X9); assay: Inhibition of human endothelial lipase derived from human HT1080 cell conditioned media using PED-A1 as substrate incubated for 20 mins and measured every 20 secs for 10 mins by FRET assay
T1 sequence (Q9Y5X9 whole entry): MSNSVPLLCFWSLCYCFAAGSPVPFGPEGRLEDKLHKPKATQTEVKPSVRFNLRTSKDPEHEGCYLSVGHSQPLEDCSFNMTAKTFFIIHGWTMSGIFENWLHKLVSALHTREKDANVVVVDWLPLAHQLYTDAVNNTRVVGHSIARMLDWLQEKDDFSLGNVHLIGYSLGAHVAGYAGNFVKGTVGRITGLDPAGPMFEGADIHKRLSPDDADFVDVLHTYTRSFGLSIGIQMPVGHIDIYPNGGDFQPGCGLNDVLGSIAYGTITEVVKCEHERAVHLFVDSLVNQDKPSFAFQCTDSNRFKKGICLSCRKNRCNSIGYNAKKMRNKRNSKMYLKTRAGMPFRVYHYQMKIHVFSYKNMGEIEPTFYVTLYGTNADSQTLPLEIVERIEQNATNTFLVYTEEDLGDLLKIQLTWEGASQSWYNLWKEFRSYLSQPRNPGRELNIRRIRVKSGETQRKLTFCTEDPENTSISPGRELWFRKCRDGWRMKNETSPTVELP
Summary of the method: (§1)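 IC50s were calculated from mean inhibition values of duplicate determinations.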

[2] = target: T2, Hepatic triacylglycerol lipase (Homo sapiens, UniProt P11150); assay: Inhibition of human hepatic lipase expressed in African green monkey COS7 cells using PED-A1 as substrate incubated for 20 mins and measured every 20 secs for 10 mins by FRET assay; assay type: cell-based; summary of the method: as §1
T2 sequence (P11150 whole entry): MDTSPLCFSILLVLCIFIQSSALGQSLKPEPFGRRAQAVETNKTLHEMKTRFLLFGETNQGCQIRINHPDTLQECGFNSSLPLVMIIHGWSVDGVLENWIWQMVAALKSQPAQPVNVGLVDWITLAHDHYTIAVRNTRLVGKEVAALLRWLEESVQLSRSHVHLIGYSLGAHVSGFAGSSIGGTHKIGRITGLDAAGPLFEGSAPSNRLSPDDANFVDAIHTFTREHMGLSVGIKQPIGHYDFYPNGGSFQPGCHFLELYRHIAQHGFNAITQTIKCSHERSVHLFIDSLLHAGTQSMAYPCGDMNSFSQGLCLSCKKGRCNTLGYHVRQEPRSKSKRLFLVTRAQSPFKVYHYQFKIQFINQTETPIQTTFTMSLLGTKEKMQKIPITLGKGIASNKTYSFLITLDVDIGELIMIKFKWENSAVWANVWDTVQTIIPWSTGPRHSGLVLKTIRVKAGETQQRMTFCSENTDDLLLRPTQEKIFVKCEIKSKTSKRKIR

Endothelial lipase [3] = target: T3, Endothelial lipase (Mus musculus, UniProt Q9WVG5); assay: Inhibition of mouse endothelial lipase expressed in HEK293F cells using D31-POPC-HDL as substrate incubated for 2 hrs in presence of mouse plasma by LC/MS analysis
T3 sequence (Q9WVG5 whole entry): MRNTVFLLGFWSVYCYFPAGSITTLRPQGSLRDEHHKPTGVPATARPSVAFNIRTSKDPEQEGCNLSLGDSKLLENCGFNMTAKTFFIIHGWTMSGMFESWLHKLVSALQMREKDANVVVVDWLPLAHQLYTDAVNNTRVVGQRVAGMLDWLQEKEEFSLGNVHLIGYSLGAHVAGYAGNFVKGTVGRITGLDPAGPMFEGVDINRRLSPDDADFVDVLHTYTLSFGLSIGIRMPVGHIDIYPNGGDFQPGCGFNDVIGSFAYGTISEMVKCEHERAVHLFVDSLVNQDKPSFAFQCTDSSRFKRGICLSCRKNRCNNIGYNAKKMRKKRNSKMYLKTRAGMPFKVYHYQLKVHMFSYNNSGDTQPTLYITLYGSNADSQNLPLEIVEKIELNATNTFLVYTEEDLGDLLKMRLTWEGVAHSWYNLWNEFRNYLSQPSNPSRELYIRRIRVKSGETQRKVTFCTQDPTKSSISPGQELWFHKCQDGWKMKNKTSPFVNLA
Summary of the method: (§2)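 IC50 values were derived from the means of duplicate inhibition measurements.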

Homo sapiens = species: Homo sapiens; assay: Selectivity index, ratio of IC50 for inhibition of human hepatic lipase expressed in African green monkey COS7 cells to IC50 for inhibition of human endothelial lipase derived from human HT1080 cell conditioned media; assay type: cell-based
Endothelial lipase [4] = target: T1, Endothelial lipase; assay: Inhibition of human endothelial lipase using D31-POPC-HDL as substrate incubated for 2 hrs in presence of human serum by LC/MS analysis; summary of the method: as §2
[5] = Cmax in Balb/c mouse at 10 mg/kg, po; assay type: ADME, organism-based; parameters: dose 10 mg/kg, route oral; details: in vivo
Summary of the method: (§3)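 Oral PK in fasted male balb/c mice. Dosing vehicle was ethanol/PEG 400/water (10:60:30).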

[6] = Plasma concentration in Balb/c mouse at 10 mg/kg, po measured after 7 hrs; assay type: ADME, organism-based; summary of the method: as §3
[7] = Plasma concentration in Balb/c mouse at 10 mg/kg, po measured after 24 hrs; assay type: ADME, organism-based; summary of the method: as §3
[8] = Tmax in Balb/c mouse at 10 mg/kg, po; assay type: ADME, organism-based; details: in vivo; summary of the method: as §3
[9] = Total AUC in Balb/c mouse at 10 mg/kg, po measured after 24 hrs; assay type: ADME, organism-based; parameters: dose 10 mg/kg, time AUCmax, route oral; details: in vivo; summary of the method: as §3
[10] = Metabolic stability in Balb/c mouse liver microsomes assessed as parent compound remaining at 0.5 uM measured after 10 mins; assay type: ADME, Microsome; details: read-out: Stability
Summary of the method: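 Test compound at 0.5 μM was incubated for 10 min with mouse liver microsomes. The read-out is the percentage of parent remaining.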

[11] = Permeability of compound at pH 5.5 by PAMPA; assay type: ADME; details: read-out: permeability
Summary of the method: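 Permeability was measured by parallel artificial membrane permeability assay (PAMPA) at pH 5.5 and pH 7.4. Values are reported in nm/s.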

Endothelial lipase [12] = target: T3, Endothelial lipase; assay: Inhibition of endothelial lipase in hepatic lipase knock-out mouse plasma using D31-POPC-HDL as substrate incubated for 2 hrs by LC/MS analysis; assay type: cell-free; summary of the method: as §2
[13] = Cmax in Balb/c mouse at 20 mg/kg, po; assay type: ADME, organism-based; parameters: dose 20 mg/kg, route oral; details: in vivo; summary of the method: as §3
[14] = Plasma concentration in Balb/c mouse at 20 mg/kg, po measured after 7 hrs; assay type: ADME, organism-based; summary of the method: as §3
[15] = Plasma concentration in Balb/c mouse at 20 mg/kg, po measured after 24 hrs; assay type: ADME, organism-based; summary of the method: as §3
[16] = Tmax in Balb/c mouse at 20 mg/kg, po; assay type: ADME, organism-based; details: in vivo; summary of the method: as §3
[17] = Half life in Balb/c mouse at 20 mg/kg, po; assay type: ADME, organism-based; details: in vivo; summary of the method: as §3
[18] = Total AUC in Balb/c mouse at 20 mg/kg, po measured after 24 hrs; assay type: ADME, organism-based; parameters: dose 20 mg/kg, time AUCmax, route oral; details: in vivo; summary of the method: as §3
[19] = Cmax in Balb/c mouse at 30 mg/kg, po; assay type: ADME, organism-based; parameters: dose 30 mg/kg, route oral; details: in vivo; summary of the method: as §3
[20] = Plasma concentration in Balb/c mouse at 30 mg/kg, po measured after 7 hrs; assay type: ADME, organism-based; summary of the method: as §3
[21] = Plasma concentration in Balb/c mouse at 30 mg/kg, po measured after 24 hrs; assay type: ADME, organism-based; summary of the method: as §3
[22] = Tmax in Balb/c mouse at 30 mg/kg, po; assay type: ADME, organism-based; details: in vivo; summary of the method: as §3
[23] = Half life in Balb/c mouse at 30 mg/kg, po; assay type: ADME, organism-based; details: in vivo; summary of the method: as §3
[24] = Total AUC in Balb/c mouse at 30 mg/kg, po measured after 24 hrs; assay type: ADME, organism-based; parameters: dose 30 mg/kg, route oral, time AUCmax; details: in vivo; summary of the method: as §3
[25] = Half life in Balb/c mouse at 10 mg/kg, po; assay type: ADME, organism-based; details: in vivo; summary of the method: as §3
[26] = Ratio of total AUC in Balb/c mouse at 20 mg/kg, po to total AUC in Balb/c mouse at 10 mg/kg, po measured after 24 hrs; assay type: ADME, organism-based; details: in vivo
Summary of the method: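 Ratio of AUCtotal between 20 and 10 mg/kg oral doses in fasted male balb/c mice. Vehicle was ethanol/PEG 400/water (10:60:30).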

[27] = Ratio of Cmin in Balb/c mouse at 20 mg/kg, po bid to IC50 for inhibition of mouse endothelial lipase expressed in HEK293F cells using D31-POPC-HDL as substrate incubated for 2 hrs in presence of mouse plasma by LC/MS analysis; assay type: organism-based; details: in vivo
[28] = Cmin in C57BL/6 mouse at 20 mg/kg, po bid measured after 8 hrs; assay type: ADME, organism-based; details: in vivo, read-out: Cmin
Summary of the method: (§4)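 Satellite PK cohort of wild-type C57BL/6 mice given 20 mg/kg p.o. b.i.d. over 4 days. Plasma levels were taken at 8, 24 and 102 h.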

[29] = Cmin in C57BL/6 mouse at 20 mg/kg, po bid measured after 24 hrs; assay type: ADME, organism-based; details: in vivo, read-out: Cmin; summary of the method: as §4
[30] = Cmin in C57BL/6 mouse at 20 mg/kg, po bid measured after 102 hrs; assay type: ADME, organism-based; details: in vivo, read-out: Cmin; summary of the method: as §4
Mus musculus [31] = assay: Effect on in LDL-C level in C57BL/6 mouse plasma at 20 mg/kg, po bid measured after 1 to 4 days by FPLC analysis; assay type: functional, organism-based
Summary of the method: (§5)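 Wild-type C57BL/6 mice were dosed at 20 mg/kg p.o. b.i.d. for 4 days alongside a vehicle control group. Lipoprotein profiles were obtained by FPLC on day 1 and day 4, using plasma pooled from 8 mice.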

Mus musculus [32] = assay: Increase in HDL-C level in C57BL/6 mouse plasma at 20 mg/kg, po bid measured after 1 to 4 days by FPLC analysis; assay type: functional, organism-based; summary of the method: as §5
[33] = Ratio of Cmin in C57BL/6 mouse at 20 mg/kg, po bid measured after 8 hrs to IC50 for inhibition of mouse endothelial lipase expressed in HEK293F cells using D31-POPC-HDL as substrate incubated for 2 hrs in presence of mouse plasma by LC/MS analysis; assay type: organism-based; details: in vivo
[34] = Ratio of Cmin in C57BL/6 mouse at 20 mg/kg, po bid measured after 24 hrs to IC50 for inhibition of mouse endothelial lipase expressed in HEK293F cells using D31-POPC-HDL as substrate incubated for 2 hrs in presence of mouse plasma by LC/MS analysis; assay type: organism-based; details: in vivo
[35] = Ratio of Cmin in C57BL/6 mouse at 20 mg/kg, po bid measured after 102 hrs to IC50 for inhibition of mouse endothelial lipase expressed in HEK293F cells using D31-POPC-HDL as substrate incubated for 2 hrs in presence of mouse plasma by LC/MS analysis; assay type: organism-based; details: in vivo

SMILES: CS(=O)(=O)C(C(=O)NCCNS(N)(=O)=O)c1nc2ccc(-c3ccccc3)cc2s1 (stereo not drawn)
pIC50 (Endothelial lipase [1]): 6.35
pIC50 [2]: 7.09

SMILES: COCCS(=O)(=O)C(C(=O)NCC(=O)NC1CC1)c1nc2ccc(-c3ccc(F)nc3)cc2s1 (stereo not drawn)
pIC50 (Endothelial lipase [1]): 8.34
pIC50 [2]: 6.64
pIC50 (Endothelial lipase [3]): 6.92
Cmax [5]: 39 µM
concentration at 7 h [6]: 1.7 µM
concentration at 24 h [7]: 0.014 µM
Tmax [8]: 1 h
AUC at 24 h [9]: 111 µM·h
remaining at 10 min, 0.5 µM [10]: 81%
Papp [11]: 9.4 ×10⁻⁶ cm/s
Ratio IC50 (Homo sapiens): 84
pIC50 (Endothelial lipase [4]): 7.08
pIC50 (Endothelial lipase [12]): 6.51
Cmax [13]: 143 µM
concentration at 7 h [14]: 7.4 µM
concentration at 24 h [15]: 0.045 µM
Tmax [16]: 0.5 h
half-life [17]: 2.3 h
AUC at 24 h [18]: 400 µM·h
Cmax [19]: 142 µM
concentration at 7 h [20]: 2.42 µM
concentration at 24 h [21]: 0.025 µM
Tmax [22]: 0.25 h
half-life [23]: 2.3 h
AUC at 24 h [24]: 240 µM·h
half-life [25]: 2.2 h
Ratio [26]: 3.6
Ratio [27]: 23
concentration at 8 h [28]: 5.2 µM
concentration at 24 h [29]: 1.8 µM
concentration at 102 h [30]: 6.5 µM
Activity (Mus musculus [31]): inactive
Activity (Mus musculus [32]): inactive
Ratio [33]: > 15
Ratio [34]: > 15
Ratio [35]: > 15

The next lines start with results.

pIC50 [2]: 7.10
pIC50 (Endothelial lipase [3]): 6.22
pIC50 (Endothelial lipase [4]): 6.18
SMILES: O=C(CNC(=O)C(c1nc2ccc(-c3ccc(F)nc3)cc2s1)S(=O)(=O)CCC(F)(F)F)NC1CC1 (stereo not drawn)
Ratio IC50 (Homo sapiens): 2.7

pIC50 (Endothelial lipase [1]): 7.60
pIC50 [2]: 8.15
pIC50 (Endothelial lipase [3]): 7.03
pIC50 (Endothelial lipase [4]): 7.19
SMILES: O=C(CNC(=O)C(c1nc2ccc(-c3ccc(F)nc3)cc2s1)S(=O)(=O)Cc1ccccc1)NC1CC1 (stereo not drawn)
Ratio IC50 (Homo sapiens): 0.3

pIC50 [2]: 7.33
SMILES: CS(=O)(=O)C(C(=O)NCC(=O)NC1CC1)c1nc2ccc(-c3ccccc3)cc2s1 (stereo not drawn)
